From ChEMBL document CHEMBL2176927 (J Med Chem, 2012)
Calls of active or inactive are those of the source. The calls are words filed in the database; no cut-off is given here.

Experiments:
Mus musculus [1] = organism: Mus musculus; conditions: U-87MG ATCC, 100 mg/kg
[2] = Plasma protein binding in human; format: ADME, cell-free; conditions: read-out: PPB (converted)
PC-3 [3] = test: Antitumor activity against human PC3 cells xenografted mouse assessed as tumor growth inhibition at 50 mg/kg, po qd for 14 days; format: functional, organism-based; parameters: dose 50 mg/kg
Method in brief: (§1)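 Female NCR.nude mice with subcutaneous NCI-PC3 flank tumours, dosed orally once daily (or twice daily at the same daily total) for 14 days from a mean tumour volume of 200 mm3; 5 mice/group. Caliper volume is (L x W x W)/2, measured twice weekly.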

Cytochrome P450 3A4 = Cytochrome P450 3A4 (Homo sapiens, UniProt P08684); test: Inhibition of CYP3A4-mediated midazolam and testosterone metabolism; format: ADME; conditions: recombinant enzyme
Sequence of Cytochrome P450 3A4 (P08684 whole entry): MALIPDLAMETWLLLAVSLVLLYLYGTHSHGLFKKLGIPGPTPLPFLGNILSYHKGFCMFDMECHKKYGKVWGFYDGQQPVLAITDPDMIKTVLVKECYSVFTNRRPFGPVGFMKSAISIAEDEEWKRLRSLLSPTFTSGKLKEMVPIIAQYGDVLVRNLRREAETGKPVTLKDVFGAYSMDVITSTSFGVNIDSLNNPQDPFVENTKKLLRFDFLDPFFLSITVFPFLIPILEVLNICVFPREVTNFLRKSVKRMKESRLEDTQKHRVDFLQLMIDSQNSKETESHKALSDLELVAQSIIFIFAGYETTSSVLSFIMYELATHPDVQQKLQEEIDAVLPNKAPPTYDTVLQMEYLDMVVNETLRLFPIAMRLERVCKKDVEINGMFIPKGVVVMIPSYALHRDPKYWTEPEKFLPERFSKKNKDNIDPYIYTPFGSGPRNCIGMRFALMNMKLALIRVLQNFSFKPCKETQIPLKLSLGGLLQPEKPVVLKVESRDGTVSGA

Mus musculus [4] = test: Toxicity in human PC3 cells xenografted mouse assessed as reduction of body weight at 200 mg/kg, po qd for 14 days; format: organism-based, PC-3; parameters: dose 200 mg/kg, route oral; scale not given: the % may be the effect or the level left; conditions: in vivo, 336 h
Method in brief: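 Same PC3 s.c. xenograft in nude mice with QD oral dosing, 5 animals per group. Body weight was measured twice weekly; loss above 10% is the protocol limit for tolerated doses and triggers a dosing holiday.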

[5] = Clearance in mouse at 1 mg/kg, iv; format: ADME, organism-based; parameters: dose 1 mg/kg, route intravenous; conditions: in vivo
[6] = Clearance in human liver microsomes; format: ADME, Microsome
Method in brief: (§2)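 Hepatic clearance (Clhep) predicted from incubation with human, rat or mouse liver microsomes.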

PC-3 [7] = test: Antitumor activity against human PC3 cells xenografted mouse assessed as tumor growth inhibition at 6.25 to 100 mg/kg, po qd for 14 days; format: functional, organism-based
Method in brief: as §1

[8] = Clearance in rat liver microsomes; format: ADME, Microsome
Method in brief: as §2

[9] = Plasma protein binding in mouse; format: ADME, cell-free; conditions: read-out: PPB (converted)
[10] = AUC in mouse at 5 mg/kg, po; format: ADME, organism-based; parameters: dose 5 mg/kg, route oral; conditions: plasma
Cytochrome P450 2D6 = Cytochrome P450 2D6 (Homo sapiens, UniProt P10635); test: Inhibition of CYP2D6-mediated dextromethorphan metabolism; format: ADME; conditions: recombinant enzyme
Sequence of Cytochrome P450 2D6 (P10635 whole entry): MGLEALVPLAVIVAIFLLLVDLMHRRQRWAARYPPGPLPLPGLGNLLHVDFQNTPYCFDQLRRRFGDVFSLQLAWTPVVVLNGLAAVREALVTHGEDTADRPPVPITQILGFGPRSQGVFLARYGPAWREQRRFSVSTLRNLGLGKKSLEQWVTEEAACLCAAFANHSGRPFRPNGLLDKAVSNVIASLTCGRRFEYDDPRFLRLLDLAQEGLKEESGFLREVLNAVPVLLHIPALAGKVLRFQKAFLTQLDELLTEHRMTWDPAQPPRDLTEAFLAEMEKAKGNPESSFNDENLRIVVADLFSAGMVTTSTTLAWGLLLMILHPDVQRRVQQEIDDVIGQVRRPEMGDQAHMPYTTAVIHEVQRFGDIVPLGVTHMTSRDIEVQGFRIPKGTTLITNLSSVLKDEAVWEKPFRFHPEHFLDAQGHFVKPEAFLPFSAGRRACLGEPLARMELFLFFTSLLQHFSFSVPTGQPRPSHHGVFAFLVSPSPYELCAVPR

[11] = Oral bioavailability in mouse at 5 mg/kg; format: ADME, organism-based; conditions: in vivo
Mus musculus [12] = organism: Mus musculus; conditions: U-87MG ATCC, 100 mg/kg; remark: listed apart in the source
Cytochrome P450 1A2 = biological target: T1, Cytochrome P450 1A2 (Homo sapiens, UniProt P05177); test: Inhibition of CYP1A2-mediated phenacetin metabolism; format: ADME; conditions: recombinant enzyme
T1 sequence (P05177 whole entry): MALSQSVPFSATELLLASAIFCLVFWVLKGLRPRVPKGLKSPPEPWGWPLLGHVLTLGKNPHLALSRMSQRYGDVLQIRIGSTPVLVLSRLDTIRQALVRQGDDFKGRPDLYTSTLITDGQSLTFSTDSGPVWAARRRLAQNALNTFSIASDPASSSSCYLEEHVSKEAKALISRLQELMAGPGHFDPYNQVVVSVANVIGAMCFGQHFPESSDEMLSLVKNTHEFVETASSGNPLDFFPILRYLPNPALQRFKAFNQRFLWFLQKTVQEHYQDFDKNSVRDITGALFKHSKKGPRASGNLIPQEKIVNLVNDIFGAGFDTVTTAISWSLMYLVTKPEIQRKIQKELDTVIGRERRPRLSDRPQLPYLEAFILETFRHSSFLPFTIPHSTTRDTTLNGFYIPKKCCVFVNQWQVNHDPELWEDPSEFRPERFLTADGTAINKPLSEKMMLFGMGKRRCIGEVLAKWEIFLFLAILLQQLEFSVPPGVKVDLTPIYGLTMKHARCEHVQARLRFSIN

Mus musculus [13] = organism: Mus musculus; conditions: PC-3, 25 to 100 mg/kg
[14] = Half life in mouse at 1 mg/kg, iv; format: ADME, organism-based; parameters: dose 1 mg/kg, route intravenous; conditions: in vivo
Mus musculus [15] = organism: Mus musculus; conditions: PC-3, 25 to 100 mg/kg; remark: listed apart in the source
[16] = Plasma protein binding in rat; format: ADME, cell-free; conditions: read-out: PPB (converted)
[17] = Clearance in mouse liver microsomes; format: ADME, Microsome
Method in brief: as §2

Cytochrome P450 2C19 = Cytochrome P450 2C19 (Homo sapiens, UniProt P33261); test: Inhibition of CYP2C19-mediated mephenytoin metabolism; format: ADME; conditions: recombinant enzyme
Sequence of Cytochrome P450 2C19 (P33261 whole entry): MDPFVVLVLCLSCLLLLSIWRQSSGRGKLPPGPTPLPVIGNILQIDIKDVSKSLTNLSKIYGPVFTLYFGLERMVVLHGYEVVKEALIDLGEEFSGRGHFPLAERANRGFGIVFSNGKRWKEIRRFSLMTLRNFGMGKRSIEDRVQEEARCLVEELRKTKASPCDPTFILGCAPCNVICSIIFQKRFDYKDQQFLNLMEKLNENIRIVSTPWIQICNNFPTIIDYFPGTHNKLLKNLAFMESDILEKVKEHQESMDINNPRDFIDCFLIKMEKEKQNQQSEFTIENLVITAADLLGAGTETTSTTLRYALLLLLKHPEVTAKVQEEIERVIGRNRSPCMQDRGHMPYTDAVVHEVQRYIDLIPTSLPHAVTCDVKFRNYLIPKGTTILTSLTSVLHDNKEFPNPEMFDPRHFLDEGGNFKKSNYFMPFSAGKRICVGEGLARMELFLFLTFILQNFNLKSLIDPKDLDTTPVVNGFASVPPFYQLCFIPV

[18] = Inhibition of mTORC2 in human pTEN deficient NCI-PC3 cells assessed as reduction of Akt phosphorylation at Ser473; format: cell-based
PC-3 [19] = test: Cytotoxicity against human pTEN deficient PC3 after 3 days; format: functional, cell-based; conditions: PC-3, 72 h
PC-3 [20] = test: Antitumor activity against human PC3 cells xenografted mouse assessed as tumor growth inhibition at […] to 100 mg/kg, po bid for 14 days; format: functional, organism-based
Method in brief: as §1

Cytochrome P450 2C9 = Cytochrome P450 2C9 (Homo sapiens, UniProt P11712); test: Inhibition of CYP2C9-mediated warfarin metabolism; format: ADME; conditions: recombinant enzyme
Sequence of Cytochrome P450 2C9 (P11712 whole entry): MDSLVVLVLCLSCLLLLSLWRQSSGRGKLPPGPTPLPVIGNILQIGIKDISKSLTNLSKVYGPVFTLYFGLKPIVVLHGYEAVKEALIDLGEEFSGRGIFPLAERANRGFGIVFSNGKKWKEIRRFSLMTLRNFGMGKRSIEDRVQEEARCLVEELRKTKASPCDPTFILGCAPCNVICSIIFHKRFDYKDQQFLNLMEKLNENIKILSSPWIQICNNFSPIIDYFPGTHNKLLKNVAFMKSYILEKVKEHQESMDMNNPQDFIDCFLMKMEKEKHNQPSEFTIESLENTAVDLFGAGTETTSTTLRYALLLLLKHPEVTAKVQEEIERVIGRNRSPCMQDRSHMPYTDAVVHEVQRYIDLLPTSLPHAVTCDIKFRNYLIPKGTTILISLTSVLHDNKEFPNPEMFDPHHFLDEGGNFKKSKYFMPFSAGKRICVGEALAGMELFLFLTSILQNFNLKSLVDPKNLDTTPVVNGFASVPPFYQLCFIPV

[21] = Cytotoxicity against human MCF7/neo expressing HER2 after 3 days; format: functional
[22] = Volume of distribution at steady state in mouse at 1 mg/kg, iv; format: ADME, organism-based; parameters: dose 1 mg/kg, route intravenous; conditions: in vivo, read-out: Vdss
[23] = Selectivity ratio of Ki for PI3Kalpha to Ki for mTOR
Mus musculus [24] = test: Inhibition of mTORC1 in human PC3 cells xenografted mouse assessed as reduction of phosphorylated p70S6K level at 10 mg/kg, po after 6 hrs; format: functional, organism-based; parameters: dose 10 mg/kg; conditions: PC-3
Mus musculus [25] = test: Inhibition of mTORC2 in human PC3 cells xenografted mouse assessed as reduction of phosphorylated Akt level at 10 mg/kg, po after 6 hrs; format: functional, organism-based; parameters: dose 10 mg/kg; conditions: PC-3
Method in brief: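 NCI-PC3 s.c. xenografts in female NCR.nude mice grown to about 500 mm3, then randomized (n = 4). Oral suspension in 0.5% methylcellulose/0.2% Tween 80. Tumors were lysed, normalized by BCA assay, and loaded at 20 µg/well. pAkt Ser473 and total Akt were measured in duplex on Meso Scale electrochemiluminescence in duplicate per mouse, relative to time-matched vehicle mean.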

PC-3 [26] = test: Antitumor activity against human PC3 cells xenografted mouse assessed as tumor growth inhibition at 10 mg/kg, po qd for 14 days; format: functional, organism-based; parameters: dose 10 mg/kg
Method in brief: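 Female NCR.nude mice implanted s.c. in right hind flank with NCI-PC3 cells (5 × 10^6 in Hank's balanced salt solution). Dosing started QD at average tumor volume 200 mm3, 5 mice per group. Body weight recorded twice weekly; 10% body weight loss was the limit for tolerated doses, and mice were euthanized at 20% loss or tumor volume 2000 mm3.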

Mus musculus [27] = test: Inhibition of mTORC2 in human U87 cells xenografted mouse assessed as reduction of phosphorylated Akt level at 10 mg/kg, po after 24 hrs; format: functional, organism-based; parameters: dose 10 mg/kg; conditions: U-87MG ATCC
Method in brief: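 U87 glioma (PTEN-deficient) tumor-bearing mice, four per compound and time point. Tumor and blood were sampled over 24 h. Phospho-Akt was measured in duplicate samples per mouse and expressed relative to time-matched vehicle controls; mean ± one SD.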

Mus musculus [28] = test: Inhibition of mTORC1 in human U87 cells xenografted mouse assessed as reduction of phosphorylated p70S6K level at 10 mg/kg, po after 24 hrs; format: functional, organism-based; parameters: dose 10 mg/kg; conditions: U-87MG ATCC

Structure (SMILES)	inhibition (INH) (Cytochrome P450 3A4)	clearance [5] [mL/min/kg]	CLhep predicted [6] [mL/min/kg]	CLhep predicted [8] [mL/min/kg]	AUC [10] [µM·h]	inhibition (INH) (Cytochrome P450 2D6)	bioavailability [11] [%]	inhibition (INH) (Cytochrome P450 1A2)	half-life [14] [min]	CLhep predicted [17] [mL/min/kg]	inhibition (INH) (Cytochrome P450 2C19)	IC50 [18] [nM]	IC50 (PC-3 [19]) [nM]	inhibition (INH) (Cytochrome P450 2C9)	IC50 [21] [nM]	Vd [22] [L/kg]	other results
CCNC(=O)Nc1ccc(-c2nc3c(c(N4CCOC[C@@H]4C)n2)CCN(c2ncccn2)C3)cc1	Not Active	36	15	33	2	Not Active	42	Not Active	102	61	Not Active	3.3	150	Not Active	57	1.2	inhibition (Mus musculus [1]): inactive; fraction unbound [2]: 0.02; TGI (PC-3 [3]): Active; Activity (Mus musculus [4]): 10%; TGI (PC-3 [7]): Active; fraction unbound [9]: 0.01; inhibition (Mus musculus [12]): inactive; inhibition (Mus musculus [13]): Active; inhibition (Mus musculus [15]): Active; fraction unbound [16]: 0.03; TGI (PC-3 [20]): Active
CCNC(=O)Nc1ccc(-c2nc3c(c(N4CCOCC4)n2)CCN(C(=O)OC(C)(C)C)C3)cc1												22					
CCNC(=O)Nc1ccc(-c2nc(N3CCOCC3)c3sc(C(C)(C)O)cc3n2)cc1																	Ratio Ki [23]: 20
CCOC(=O)Nc1ccc(-c2nc3c(c(N4CCOCC4)n2)CCN(C(=O)c2ccccc2)C3)cc1												115	4800				
CCNC(=O)Nc1ccc(-c2nc3c(c(N4CCOC[C@@H]4C)n2)CCN(c2nnc(C)o2)C3)cc1	Not Active					Not Active		Not Active			Not Active	22	310	Not Active	130		
CCNC(=O)Nc1ccc(-c2nc3c(c(N4CCOCC4)n2)CCN(C(=O)c2ccccc2)C3)cc1												22	340				
CCNC(=O)Nc1ccc(-c2nc3c(c(N4CCOC[C@@H]4C)n2)CCN(c2nc(C)ns2)C3)cc1	Not Active	22	19	29	2.5	Not Active	32	Not Active	31.8	58	Not Active	8.7	230	Not Active	69	0.72	fraction unbound [2]: 0.03; fraction unbound [9]: 0.02; fraction unbound [16]: 0.04
CCNC(=O)Nc1ccc(-c2nc3c(c(N4CCOC[C@@H]4C)n2)CN(c2cnccn2)CC3)cc1		120	15	44	0.41		29		10.8	80						1.4	fraction unbound [2]: 0.03; fraction unbound [9]: 0.03; fraction unbound [16]: 0.04
CCNC(=O)Nc1ccc(-c2nc3c(c(N4CCOC[C@@H]4C)n2)CCN(c2cccnn2)C3)cc1	Not Active	44	7.3	19	0.87	Not Active	21.8	Not Active	45	34	Not Active	13	140	Not Active	290	1.7	
Cc1c(CN2CCN(C(=O)[C@H](C)O)CC2)sc2c(N3CCOCC3)nc(-c3cnc(N)nc3)nc12																	inhibition (Mus musculus [24]): Active; inhibition (Mus musculus [25]): Active
CCNC(=O)Nc1ccc(-c2nc3c(c(N4CCOC[C@@H]4C)n2)CCN(c2cnccn2)C3)cc1	Not Active					Not Active		Not Active			Not Active	4.3	55	Not Active	110		
CCNC(=O)Nc1ccc(-c2nc3c(c(N4CCOC[C@@H]4CC)n2)CCN(c2ncccn2)C3)cc1	Not Active					Not Active		Not Active			Not Active	1.5	40	Not Active	38		
CCNC(=O)Nc1ccc(-c2nc3c(c(N4CCOCC4)n2)CCN(S(C)(=O)=O)C3)cc1												43	430				
CCNC(=O)Nc1ccc(-c2nc3c(c(N4CCOCC4)n2)CCN(C(=O)OC)C3)cc1												37	220				
CCNC(=O)Nc1ccc(-c2nc3c(c(N4CCOC[C@@H]4C)n2)CN(c2ncccn2)CC3)cc1		38	16	44	2.9		62		102	71						2.4	fraction unbound [2]: 0.02; fraction unbound [9]: 0.03; fraction unbound [16]: 0.03
CO[C@H]1C[C@@H]2CC[C@@H](C)[C@@](O)(O2)C(=O)C(=O)N2CCCC[C@H]2C(=O)O[C@H]([C@H](C)C[C@@H]2CC[C@@H](O)[C@H](OC)C2)CC(=O)[C@H](C)/C=C(\C)[C@@H](O)[C@@H](OC)C(=O)[C@H](C)C[C@H](C)/C=C/C=C/C=C/1C																	TGI (PC-3 [26]): Active; inhibition (Mus musculus [27]): inactive; inhibition (Mus musculus [28]): Active
